Laboratory results taken from ChEMBL document CHEMBL4732217, “Design, synthesis, biological evaluation, and docking studies of novel (imidazol-5-yl)pyrimidine-based derivatives as dual BRAF/p38α inhibitors” (Eur J Med Chem, 2021).

What was measured:
[1] = target: T1, Serine/threonine-protein kinase B-raf (Homo sapiens, UniProt P15056, V600E); test: Inhibition of BRAF V600E mutant (unknown origin) preincubated for 20 mins followed by 33P-ATP addition and measured after 2 hrs by HotSpot kinase assay
T1 sequence (P15056 2-766 V600E limits assumed): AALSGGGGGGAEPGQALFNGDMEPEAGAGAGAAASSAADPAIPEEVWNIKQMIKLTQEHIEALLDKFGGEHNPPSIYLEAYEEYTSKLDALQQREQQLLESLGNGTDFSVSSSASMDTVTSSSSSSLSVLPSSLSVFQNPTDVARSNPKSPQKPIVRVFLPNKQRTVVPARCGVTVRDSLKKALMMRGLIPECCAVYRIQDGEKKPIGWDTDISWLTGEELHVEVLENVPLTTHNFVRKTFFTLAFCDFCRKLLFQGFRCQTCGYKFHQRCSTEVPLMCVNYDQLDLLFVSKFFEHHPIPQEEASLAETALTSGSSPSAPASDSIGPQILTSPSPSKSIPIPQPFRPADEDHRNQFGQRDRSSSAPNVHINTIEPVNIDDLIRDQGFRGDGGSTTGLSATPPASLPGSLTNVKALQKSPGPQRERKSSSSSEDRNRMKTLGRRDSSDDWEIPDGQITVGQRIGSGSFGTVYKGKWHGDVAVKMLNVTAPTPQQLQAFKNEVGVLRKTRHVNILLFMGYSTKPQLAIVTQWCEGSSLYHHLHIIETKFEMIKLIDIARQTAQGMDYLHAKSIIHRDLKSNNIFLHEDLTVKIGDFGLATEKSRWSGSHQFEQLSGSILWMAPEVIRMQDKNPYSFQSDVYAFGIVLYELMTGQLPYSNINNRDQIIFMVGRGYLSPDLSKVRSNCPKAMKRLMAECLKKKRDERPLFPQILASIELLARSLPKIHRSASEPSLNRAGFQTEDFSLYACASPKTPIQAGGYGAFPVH

[2] = test system: Serine/threonine-protein kinase B-raf (Homo sapiens), P15056 [V600E]; test: Inhibition of BRAF V600E mutant (unknown origin) at 10 uM using Ser/Thr 03 as substrate after 1 hr in presence of ATP by Z'-LYTE assay relative to control
Chain of Serine/threonine-protein kinase B-raf (Homo sapiens), P15056 [V600E] (P15056 whole entry V600E): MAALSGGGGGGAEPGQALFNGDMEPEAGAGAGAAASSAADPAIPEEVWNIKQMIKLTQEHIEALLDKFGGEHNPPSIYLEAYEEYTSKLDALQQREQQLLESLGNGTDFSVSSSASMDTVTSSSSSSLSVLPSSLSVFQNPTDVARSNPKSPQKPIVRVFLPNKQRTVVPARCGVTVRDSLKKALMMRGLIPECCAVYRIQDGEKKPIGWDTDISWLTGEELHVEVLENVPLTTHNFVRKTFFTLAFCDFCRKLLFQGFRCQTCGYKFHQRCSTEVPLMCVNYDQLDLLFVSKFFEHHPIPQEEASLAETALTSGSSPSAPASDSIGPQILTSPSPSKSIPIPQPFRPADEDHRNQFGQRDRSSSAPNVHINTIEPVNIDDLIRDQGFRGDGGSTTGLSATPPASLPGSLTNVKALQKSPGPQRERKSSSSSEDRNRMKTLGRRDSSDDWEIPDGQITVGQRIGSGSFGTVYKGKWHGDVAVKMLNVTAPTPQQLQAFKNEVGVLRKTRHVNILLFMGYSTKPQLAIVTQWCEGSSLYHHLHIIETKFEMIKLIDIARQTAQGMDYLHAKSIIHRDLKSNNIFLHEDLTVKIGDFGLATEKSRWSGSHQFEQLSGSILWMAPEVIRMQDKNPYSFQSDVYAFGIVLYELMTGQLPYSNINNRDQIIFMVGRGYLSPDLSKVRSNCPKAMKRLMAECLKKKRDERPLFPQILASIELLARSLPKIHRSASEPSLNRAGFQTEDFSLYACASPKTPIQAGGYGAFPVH
How it was run: (§1)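 Run by a commercial kinase profiling service at 100 µM ATP. Single-point screening was followed by 5-point titration (1 nM, 10 nM, 100 nM, 1 µM, 10 µM) for IC50.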

[3] = target: T2, Mitogen-activated protein kinase 14 (Homo sapiens, UniProt Q16539); test: Inhibition of p38 alpha (unknown origin) at 10 uM using Ser/Thr 15 as substrate incubated for 1 hr in presence of ATP by Z'-Lyte assay relative to control; how it was run: as §1
T2 sequence (Q16539 whole entry): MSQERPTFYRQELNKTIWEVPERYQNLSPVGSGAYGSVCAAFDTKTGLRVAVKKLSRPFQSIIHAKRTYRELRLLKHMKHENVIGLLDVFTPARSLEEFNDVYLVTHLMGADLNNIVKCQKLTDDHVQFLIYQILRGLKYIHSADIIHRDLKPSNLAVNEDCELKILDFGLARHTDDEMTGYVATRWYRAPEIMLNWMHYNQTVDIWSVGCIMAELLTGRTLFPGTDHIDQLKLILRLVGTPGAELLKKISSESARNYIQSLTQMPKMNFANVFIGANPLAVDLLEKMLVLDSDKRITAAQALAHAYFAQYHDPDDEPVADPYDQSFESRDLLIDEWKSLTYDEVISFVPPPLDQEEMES

LOX IMVI = test: cells; assay type: functional, cell-based; conditions: Homo sapiens, 24 h
[4] = target: T1, Serine/threonine-protein kinase B-raf; test: Inhibition of BRAF V600E mutant (unknown origin) using Ser/Thr 03 as substrate after 1 hr in presence of ATP by Z'-LYTE assay
[5] = target: T2, Mitogen-activated protein kinase 14; test: Inhibition of p38 alpha (unknown origin) using Ser/Thr 15 as substrate incubated for 1 hr in presence of ATP by Z'-Lyte assay
[6] = Cytotoxicity against human IOSE-80PC cells assessed as reduction in cell viability incubated for 24 hrs by MTT assay; assay type: cell-based, IOSE80pc
How it was run: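 Human ovarian epithelial IOSE-80PC cells grown in RPMI 1640 with FBS and penicillin-streptomycin, seeded at 1 × 10⁵/mL, exposed to a range of compound concentrations in 5-dose mode. Viability read by MTT; IC50 derived.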

[7] = Selectivity index, ratio of IC50 for human IOSE-80PC cells to IC50 for human LOX IMVI cells
How it was run: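 IC50 against IOSE-80PC normal ovarian epithelial cells (MTT, 5-dose) divided by IC50 against LOX-IMVI melanoma cells (MTT, 24 h compound exposure, means of duplicate experiments ± S.D.).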

[8] = Inhibition of LPS stimulated TNF-alpha production in mouse RAW264.7 macrophages preincubated for 1 hr followed by LPS stimulation and measured after 24 hrs by EIA; assay type: functional
How it was run: (§2)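 RAW 264.7 macrophages plated at 2 × 10⁵ cells per well and left overnight. Pretreated 1 h with compound, then stimulated 24 h with lipopolysaccharide. TNF-α in culture supernatant measured by EIA. BAY 11-7082 reference tested at 0.5, 1.0, 5.0 and 10.0 µM. Values are means ± S.D.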

[9] = Inhibition of LPS stimulated TNF-alpha production in mouse RAW264.7 macrophages at 1 uM preincubated for 1 hr followed by LPS stimulation and measured after 24 hrs by EIA relative to control; assay type: functional; conditions: time 25 hrs; how it was run: as §2
[10] = test system: Serine/threonine-protein kinase B-raf (Homo sapiens), P15056 [V600E]; test: Potency index, ratio of staurosporine IC50 to compound IC50 for inhibition of BRAF V600E mutant (unknown origin)
[11] = Inhibition of LPS stimulated TNF-alpha production in mouse RAW264.7 macrophages at 10 uM preincubated for 1 hr followed by LPS stimulation and measured after 24 hrs by EIA relative to control; assay type: functional; conditions: time 25 hrs; how it was run: as §2
[12] = target: T2, Mitogen-activated protein kinase 14; test: Potency index, ratio of PP2 IC50 to compound IC50 for inhibition of P38 alpha (unknown origin)
RAW264.7 = test: Potency index, ratio of BAY 11-7082 IC50 to compound IC50 for inhibition of LPS stimulated TNF-alpha production in mouse RAW264.7 macrophages; assay type: functional

inhibition [2] [%] | inhibition [3] [%] | IC50 (LOX IMVI) [µM] | Compound | further results
 |  |  | O=S(=O)(NCCNc1cc(-c2[nH]c(-c3ccccc3)nc2-c2cccc(O)c2)ccn1)c1ccc(O)cc1 | IC50 [1]: 0.032 µM
81.5 | 73.4 | 33.9 | COc1cc(-c2nc(-c3ccccc3)[nH]c2-c2ccnc(NCCCNS(=O)(=O)c3ccc(Br)cc3)n2)ccc1F | 
96.2 | 51.1 | 7.72 | O=S(=O)(NCCCNc1nccc(-c2[nH]c(-c3ccccc3)nc2-c2ccc(Cl)c(O)c2)n1)c1cccc2ccccc12 | 
101 | 70.8 | 6.02 | Cc1ccc(S(=O)(=O)NCCCNc2nccc(-c3[nH]c(-c4ccccc4)nc3-c3ccc(Cl)c(O)c3)n2)cc1 | IC50 [4]: 0.00804 µM
93.9 | 84.9 | 14.2 | O=S(=O)(NCCCNc1nccc(-c2[nH]c(-c3ccccc3)nc2-c2ccc(F)c(O)c2)n1)c1ccc(Cl)cc1 | 
97 | 91.4 | 19.2 | O=S(=O)(NCCCNc1nccc(-c2[nH]c(-c3ccccc3)nc2-c2ccc(F)c(O)c2)n1)c1ccc(F)cc1 | 
97.3 | 73.7 | 15.5 | O=S(=O)(NCCCNc1nccc(-c2[nH]c(-c3ccccc3)nc2-c2ccc(Cl)c(O)c2)n1)c1ccc(Br)cc1 | IC50 [4]: 0.0218 µM
101 | 87.8 | 26.3 | Cc1ccc(S(=O)(=O)NCCCNc2nccc(-c3[nH]c(-c4ccccc4)nc3-c3ccc(F)c(O)c3)n2)cc1 | IC50 [4]: 0.00868 µM; IC50 [5]: 0.2 µM
42.4 | 48.6 | 75.2 | COc1cc(-c2nc(-c3ccccc3)[nH]c2-c2ccnc(NCCCNS(=O)(=O)c3ccc(C(F)(F)F)cc3)n2)ccc1F | 
72.5 | 82.7 | 0.9 | COc1cc(-c2nc(-c3ccccc3)[nH]c2-c2ccnc(NCCCNS(=O)(=O)c3cccc(F)c3)n2)ccc1F | IC50 [6]: > 10 µM; Ratio IC50 [7]: > 11.1
97.1 | 85.5 | 2.3 | O=S(=O)(NCCCNc1nccc(-c2[nH]c(-c3ccccc3)nc2-c2ccc(Cl)c(O)c2)n1)c1ccc(F)cc1 | IC50 [6]: > 10 µM; Ratio IC50 [7]: > 4.35
79.2 | 72.8 | 83.1 | COc1cc(-c2nc(-c3ccccc3)[nH]c2-c2ccnc(NCCCNS(=O)(=O)c3ccc(Cl)cc3)n2)ccc1F | 
80 | 58.6 | 7.47 | COc1cc(-c2nc(-c3ccccc3)[nH]c2-c2ccnc(NCCCNS(=O)(=O)c3ccccc3)n2)ccc1Cl | 
77.3 | 83.5 | 4.52 | COc1cc(-c2nc(-c3ccccc3)[nH]c2-c2ccnc(NCCCNS(=O)(=O)c3ccccc3)n2)ccc1F | 
99.4 | 82.2 | 2.63 | O=S(=O)(NCCCNc1nccc(-c2[nH]c(-c3ccccc3)nc2-c2ccc(Cl)c(O)c2)n1)c1ccccc1 | IC50 [6]: > 10 µM; Ratio IC50 [7]: > 3.8; IC50 [4]: 0.00425 µM
88.3 | 30 | 23.7 | COc1cc(-c2nc(-c3ccccc3)[nH]c2-c2ccnc(NCCCNS(=O)(=O)c3ccc(Br)cc3)n2)ccc1Cl | 
85.1 | 52.1 | 60.9 | COc1cc(-c2nc(-c3ccccc3)[nH]c2-c2ccnc(NCCCNS(=O)(=O)c3ccc(Cl)cc3)n2)ccc1Cl | 
91.1 | 54.6 | 1.8 | COc1ccc(S(=O)(=O)NCCCNc2nccc(-c3[nH]c(-c4ccccc4)nc3-c3ccc(Cl)c(OC)c3)n2)cc1 | 
99.8 | 79.8 | 3.71 | O=S(=O)(NCCCNc1nccc(-c2[nH]c(-c3ccccc3)nc2-c2ccc(F)c(O)c2)n1)c1cccc2ccccc12 | 

inhibition [2] [%] | inhibition [3] [%] | IC50 (LOX IMVI) [µM] | Compound | further results
84.9 | 58.3 | 5.11 | COc1cc(-c2nc(-c3ccccc3)[nH]c2-c2ccnc(NCCCNS(=O)(=O)c3cccc(F)c3)n2)ccc1Cl | 
90 | 27.1 | 13.5 | COc1cc(-c2nc(-c3ccccc3)[nH]c2-c2ccnc(NCCCNS(=O)(=O)c3cccc4ccccc34)n2)ccc1Cl | 
81 | 44.4 | 14.9 | COc1cc(-c2nc(-c3ccccc3)[nH]c2-c2ccnc(NCCCNS(=O)(=O)c3cccc4ccccc34)n2)ccc1F | 
81 | 62.1 | 4.53 | COc1cc(-c2nc(-c3ccccc3)[nH]c2-c2ccnc(NCCCNS(=O)(=O)c3ccc(F)cc3)n2)ccc1Cl | 
101 | 77.6 | 36.8 | O=S(=O)(NCCCNc1nccc(-c2[nH]c(-c3ccccc3)nc2-c2ccc(Cl)c(O)c2)n1)c1ccc(O)cc1 | IC50 [4]: 0.00781 µM
98.4 | 65.4 | 2.45 | O=S(=O)(NCCCNc1nccc(-c2[nH]c(-c3ccccc3)nc2-c2ccc(F)c(O)c2)n1)c1ccc(C(F)(F)F)cc1 | IC50 [6]: > 10 µM; Ratio IC50 [7]: > 4.08
99.2 | 54.3 | 10.1 | O=S(=O)(NCCCNc1nccc(-c2[nH]c(-c3ccccc3)nc2-c2ccc(Cl)c(O)c2)n1)c1ccc(C(F)(F)F)cc1 | 
101 | 92.8 | 13.9 | O=S(=O)(NCCCNc1nccc(-c2[nH]c(-c3ccccc3)nc2-c2ccc(F)c(O)c2)n1)c1ccc(O)cc1 | IC50 [8]: 0.0963 µM; inhibition at 1 µM [9]: 85.2%; Ratio IC50 [10]: 12.7; inhibition at 10 µM [11]: 96.4%; Ratio IC50 [12]: 49.8; Ratio IC50 (RAW264.7): 53.8; IC50 [4]: 0.00249 µM; IC50 [5]: 0.085 µM
82.4 | 79.4 | 2.59 | COc1cc(-c2nc(-c3ccccc3)[nH]c2-c2ccnc(NCCCNS(=O)(=O)c3ccc(C)cc3)n2)ccc1F | 
100 | 84.8 | 5.66 | O=S(=O)(NCCCNc1nccc(-c2[nH]c(-c3ccccc3)nc2-c2ccc(F)c(O)c2)n1)c1ccc(Br)cc1 | IC50 [4]: 0.0263 µM; IC50 [5]: 0.33 µM
80.1 | 84.1 | 3.96 | COc1cc(-c2nc(-c3ccccc3)[nH]c2-c2ccnc(NCCCNS(=O)(=O)c3ccc(F)cc3)n2)ccc1F | 
89.1 | 88.5 | 6.13 | COc1ccc(S(=O)(=O)NCCCNc2nccc(-c3[nH]c(-c4ccccc4)nc3-c3ccc(F)c(OC)c3)n2)cc1 | 
99.7 | 70.8 | 61.3 | O=S(=O)(NCCCNc1nccc(-c2[nH]c(-c3ccccc3)nc2-c2ccc(Cl)c(O)c2)n1)c1ccc(Cl)cc1 | 
88.2 | 50.4 | 18.6 | COc1cc(-c2nc(-c3ccccc3)[nH]c2-c2ccnc(NCCCNS(=O)(=O)c3ccc(C)cc3)n2)ccc1Cl | 
101 | 78.6 | 33.6 | O=S(=O)(NCCCNc1nccc(-c2[nH]c(-c3ccccc3)nc2-c2ccc(Cl)c(O)c2)n1)c1cccc(F)c1 | IC50 [4]: 0.0148 µM
55.9 | 18.9 | 1.78 | COc1cc(-c2nc(-c3ccccc3)[nH]c2-c2ccnc(NCCCNS(=O)(=O)c3ccc(C(F)(F)F)cc3)n2)ccc1Cl | IC50 [6]: > 10 µM; Ratio IC50 [7]: > 5.62
98.4 | 87 | 9.58 | O=S(=O)(NCCCNc1nccc(-c2[nH]c(-c3ccccc3)nc2-c2ccc(F)c(O)c2)n1)c1ccccc1 | IC50 [4]: 0.00562 µM; IC50 [5]: 0.21 µM
100 | 90.5 | 7.89 | O=S(=O)(NCCCNc1nccc(-c2[nH]c(-c3ccccc3)nc2-c2ccc(F)c(O)c2)n1)c1cccc(F)c1 | IC50 [4]: 0.0303 µM; IC50 [5]: 0.14 µM
 |  |  | Cc1ccc(S(=O)(=O)/C=C/C#N)cc1 | IC50 [8]: 5.18 µM
